Source: ChEMBL document CHEMBL1147096, “Activities of DL-alpha-difluoromethylarginine and polyamine analogues against Cryptosporidium parvum infection in a T-cell receptor alpha-deficient mouse model” (2007)
Calls of active or inactive are those of the source. The rule behind the calls is not given here.

Experiments:
[1] = system: Cryptosporidium parvum; assay: Anticryptosporidial activity against Cryptosporidium parvum infected TCR alpha deficient-mouse assessed as prevention of oocyst shedding at 20 mg/kg/day after 7 days; assay type: functional
Procedure, shortened: (§1)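 Seven-day-old TCR-α-deficient mice were gavaged with 2 × 10^4 oocysts, and infection was confirmed in feces one week later. Treatment ran for 7 days: 20 or 134 mg/kg once daily, or 16 mg/kg twice daily. Controls received PBS. Seven days after treatment, fecal smears were stained with carbol fuchsin and scored for oocysts (×400). Ileal and cecal H&E sections were scored 0–2. Shedding was compared by Fisher's exact test.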

[2] = system: Mus musculus; assay: Activity of intestinal epithelial ODC in Swiss-Webster mouse at 0.2 mg, ip after 72 hrs; assay type: functional
Procedure, shortened: (§2)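 Swiss-Webster mice were dosed with CGC-11157 once daily at 20 mg/kg p.o. by feeding needle or 2 mg/kg i.p. They were killed at 48, 72 or 96 h. Intestines were washed in PBS (pH 6.7) and homogenized on ice in 40 mM Tris-HCl (pH 6.7). ODC was measured as 14CO2 trapped from L-[14C]ornithine in 0.2 M acetate (pH 6.5), 60 μM pyridoxal phosphate, 3 mg/ml BSA and 125 μg protein, 30 min at 37°C. Results are in nmol/min/mg protein ± SD.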

[3] = system: Mus musculus; assay: Ratio of intestinal epithelial ODC activity to SSAT activity in Swiss-Webster mouse at 0.2 mg, ip after 72 hrs; assay type: functional
Procedure, shortened: (§3)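 The ratio was calculated from ODC (14CO2 release from [14C]ornithine) and SSAT (acetylation of spermine by [14C]acetyl-CoA) specific activities. Both were measured in intestinal homogenates from Swiss-Webster mice dosed once daily with CGC-11157 p.o. or i.p. and sampled at 48, 72 or 96 h.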

[4] = system: Cryptosporidium parvum; assay: Prevention of Cryptosporidium parvum infection in TCR alpha deficient-mouse pretreated with 20 mg/kgday, po for 2 days prior to oocyst infection and continued for 5 days; assay type: functional; conditions: dose 20 mg/kg
Procedure, shortened: (§4)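 Suckling TCR-α-deficient mice (6–8 per group) were treated once daily for 2 days, challenged with 2 × 10^4 oocysts, and treated for 5 more days at the same dose (20 or 50 mg/kg). Controls received PBS. Fecal oocyst shedding was checked 10 days after treatment by carbol fuchsin smear. Ileal and cecal H&E sections were scored 0–2 and analyzed by Fisher's exact test and ANOVA.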

[5] = system: Mus musculus; assay: Ratio of intestinal epithelial ODC activity to SSAT activity in Swiss-Webster mouse at 0.2 mg, ip after 96 hrs; assay type: functional; procedure, shortened: as §3
[6] = system: Cryptosporidium parvum; assay: Anticryptosporidial activity against Cryptosporidium parvum infected TCR alpha deficient-mouse assessed as prevention of oocyst shedding at 16 mg/kg twice a day after 7 days; assay type: functional; procedure, shortened: as §1
[7] = system: Mus musculus; assay: Ratio of intestinal epithelial ODC activity to SSAT activity in Swiss-Webster mouse at 2 mg, po after 48 hrs; assay type: functional; procedure, shortened: as §3
[8] = system: Mus musculus; assay: Activity of intestinal epithelial SSAT in Swiss-Webster mouse at […], ip after 96 hrs; assay type: functional
Procedure, shortened: (§5)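 Intestinal homogenates came from Swiss-Webster mice given CGC-11157 once daily (20 mg/kg p.o. or 2 mg/kg i.p.) and killed at 48, 72 or 96 h. SSAT was measured as [1-14C]acetyl-CoA incorporation into monoacetylspermine in Bicine (pH 8.0), with 16.5 μM labeled plus 1 mM acetyl-CoA, 2 mM spermine and 100 μg protein, 60 min at 37°C. Products were bound on cellulose phosphate discs and counted. Results are in nmol/min/mg protein ± SD.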

[9] = system: Mus musculus; assay: Ratio of intestinal epithelial ODC activity to SSAT activity in Swiss-Webster mouse at 2 mg, po after 96 hrs; assay type: functional; procedure, shortened: as §3
[10] = system: Mus musculus; assay: Ratio of intestinal epithelial ODC activity to SSAT activity in Swiss-Webster mouse at 2 mg, po after 72 hrs; assay type: functional; procedure, shortened: as §3
[11] = system: Mus musculus; assay: Ratio of intestinal epithelial ODC activity to SSAT activity in Swiss-Webster mouse at 0.2 mg, ip after 48 hrs; assay type: functional; procedure, shortened: as §3
[12] = system: Mus musculus; assay: Activity of intestinal epithelial ODC in Swiss-Webster mouse at 0.2 mg, ip after 48 hrs; assay type: functional; procedure, shortened: as §2
[13] = system: Mus musculus; assay: Activity of intestinal epithelial SSAT in Swiss-Webster mouse at 0.2 mg, ip after 48 hrs; assay type: functional; procedure, shortened: as §5
[14] = system: Mus musculus; assay: Activity of intestinal epithelial ODC in Swiss-Webster mouse at […], ip after 96 hrs; assay type: functional; procedure, shortened: as §2
[15] = system: Mus musculus; assay: Activity of intestinal epithelial SSAT in Swiss-Webster mouse at […], ip after 72 hrs; assay type: functional; procedure, shortened: as §5
[16] = system: Cryptosporidium parvum; assay: Prevention of Cryptosporidium parvum infection in TCR alpha deficient-mouse pretreated with 50 mg/kg/day, po for 2 days prior to oocyst infection and continued for 5 days; assay type: functional, organism-based; procedure, shortened: as §4
[17] = system: Cryptosporidium parvum; assay: Anticryptosporidial activity against Cryptosporidium parvum infected TCR alpha deficient-mouse assessed as prevention of oocyst shedding at 134 mg/kg/day after 7 days; assay type: functional; procedure, shortened: as §1
[18] = system: Cryptosporidium parvum; assay: Effect on infection of HCT8 cells by Cryptosporidium parvum […] isolated from mouse treated with 134 mg/kg/day for 7 days assessed as viability of […]; assay type: functional, organism-based
Procedure, shortened: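 Oocysts were recovered from TCR-α-deficient mice that had been infected, then treated with 134 mg/kg once daily for 7 days. Viability was judged by whether the oocysts could establish infection in an HCT-8 cell monolayer in vitro.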

NCCCC(N)(C(=O)O)C(F)F (racemic) [EFLORNITHINE]
Activity [1]: 33%

CCNCCCCNCCCCNCCCCNC/C=C\CNCCCCNCCCCNCCCCNCC
Activity [2]: 0.034 nmol/mg/min | Ratio [3]: 1 | Activity [1]: 50% | Activity [4]: 50% | Ratio [5]: 4 | Activity [6]: 50% | Ratio [7]: 0.99 | Activity [8]: 0.04 nmol/mg/min | Ratio [9]: 2.9 | Ratio [10]: 1.55 | Ratio [11]: 0.97 | Activity [12]: 0.079 nmol/mg/min | Activity [13]: 0.081 nmol/mg/min | Activity [14]: 0.16 nmol/mg/min | Activity [15]: 0.034 nmol/mg/min

CCNCCCNC/C=C\CNCCCNCC
Activity [16]: Active | Activity [17]: Toxic

CCNCCCCNCCCCNCCCCNCCCCNC/C=C/CNCCCCNCCCCNCCCCNCCCCNCC
Activity [18]: inactive
